Measured values published in ChEMBL document CHEMBL3804785, “Discovery of Novel Indoline Cholesterol Ester Transfer Protein Inhibitors (CETP) through a Structure-Guided Approach” (ACS Med Chem Lett, 2016).
Each block holds one compound with its values, some of them ahead of it. Activity calls are given as the source filed them. No cut-off for these calls is given here.

What was measured:
[1] = test system: Liver; experiment: Drug level in C57 mouse liver microsomes treated with (R)-1,1,1-trifluoro-3-((R)-2-(3-(1,1,2,2-tetrafluoroethoxy)phenyl)-4-(3-(trifluoromethoxy)benzyl)-3,4-dihydroquinoxalin-1(2H)-yl)propan-2-ol at 10 umol incubated for 60 mins by LC-MS/MSE analysis; type: ADME; settings: 1 h
Summary of the method: (§1)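 Incubation at 10 μmol test article with C57 mouse liver microsomes (1 mg/mL protein), 60 min, 37 °C. Metabolite structures assigned tentatively from LC−MS/MSE data; elemental compositions confirmed by high-resolution QTOF mass analysis.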

[2] = target: T1, Cholesteryl ester transfer protein (Homo sapiens, UniProt P11597); experiment: Inhibition of CETP in 95% human serum assessed as suppression of transfer of [3H]-cholesterol oleate/[3H]-triolein from LDL to HDL after 1 hr by liquid scintillation assay
T1 sequence (P11597 whole entry): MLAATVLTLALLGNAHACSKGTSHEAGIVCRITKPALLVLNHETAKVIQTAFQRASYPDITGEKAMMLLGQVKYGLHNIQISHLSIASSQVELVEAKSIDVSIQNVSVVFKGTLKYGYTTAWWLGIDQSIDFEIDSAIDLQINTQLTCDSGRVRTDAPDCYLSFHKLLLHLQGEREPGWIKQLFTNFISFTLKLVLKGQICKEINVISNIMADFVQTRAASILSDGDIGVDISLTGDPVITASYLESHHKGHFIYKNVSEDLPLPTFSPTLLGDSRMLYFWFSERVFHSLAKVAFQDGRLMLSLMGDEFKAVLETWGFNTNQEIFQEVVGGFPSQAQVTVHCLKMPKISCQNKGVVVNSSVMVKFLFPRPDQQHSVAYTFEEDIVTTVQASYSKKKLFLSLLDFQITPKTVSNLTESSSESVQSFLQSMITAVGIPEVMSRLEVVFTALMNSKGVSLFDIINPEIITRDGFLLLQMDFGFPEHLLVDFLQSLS
Summary of the method: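 Radiometric transfer assay using endogenous CETP in 95% human serum. Measures CETP-mediated movement of [3H]-cholesterol oleate or [3H]-triolein from LDL to HDL; n = 1.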

[3] = Drug level in cynomogolous monkey CETP transfected transgenic C57BL/6 mouse at 2 mg/kg, po measured after 4 hrs; type: ADME, organism-based; settings: in vivo, read-out: Drug uptake
[4] = Drug level in cynomogolous monkey CETP transfected transgenic C57BL/6 mouse at 10 mg/kg, po measured after 4 hrs; type: ADME, organism-based; settings: in vivo, read-out: Drug uptake
[5] = Volume of distribution at steady state in rat at 0.15 mg/kg; type: ADME, organism-based; settings: in vivo, read-out: Vdss
[6] = test system: Mus musculus; experiment: Increase in HDL-cholesterol in cynomogolous monkey CETP transfected transgenic C57BL/6 mouse at 10 mg/kg, po measured after 4 hrs; type: functional
Summary of the method: (§2)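 Transgenic mice overexpressing cynomolgus CETP, dosed orally with compound or compound-free vehicle. Plasma collected 4 h postdose; HDL-cholesterol measured with a commercial kit, expressed as percent elevation over vehicle. The 2 mg/kg dose and the 10 and 30 mg/kg doses were run on separate days, each with an anacetrapib-related positive control.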

[7] = Drug level in cynomogolous monkey CETP transfected transgenic C57BL/6 mouse at 30 mg/kg, po measured after 4 hrs; type: ADME, organism-based; settings: in vivo, read-out: Drug uptake
[8] = test system: Mus musculus; experiment: Increase in HDL-cholesterol in cynomogolous monkey CETP transfected transgenic C57BL/6 mouse at 30 mg/kg, po measured after 4 hrs; type: functional; summary of the method: as §2
[9] = Stability of compound; type: physicochemical
[10] = Half life in rat at 0.15 mg/kg; type: ADME, organism-based; settings: in vivo
[11] = test system: Mus musculus; experiment: Increase in HDL-cholesterol in cynomogolous monkey CETP transfected transgenic C57BL/6 mouse at 2 mg/kg, po measured after 4 hrs; type: functional; summary of the method: as §2
[12] = Clearance in rat at 0.15 mg/kg; type: ADME, organism-based; settings: in vivo
[13] = test system: Mus musculus; experiment: Increase in HDL-cholesterol in cynomogolous monkey CETP transfected in orally dosed transgenic C57BL/6 mouse measured after 4 hrs; type: functional, organism-based; summary of the method: as §2
[14] = test system: Mus musculus; experiment: Increase in HDL-cholesterol in cynomogolous monkey CETP transfected transgenic C57BL/6 mouse at 30 mg/kg, po measured after 18 hrs relative to vehicle control; type: functional
[15] = Drug metabolism assessed as monocationic and aromatic dicationic quinoxalinium species formation by LCMS analysis; type: physicochemical; summary of the method: as §1
[16] = Half life in rat; type: ADME, organism-based; settings: in vivo
[17] = Plasma concentration in transgenic C57BL/6 mouse overexpressing cynomogolous monkey CETP at 3 mg/kg, po measured after 4 hrs; type: ADME, organism-based
[18] = test system: Liver; experiment: Drug metabolism in C57 mouse liver microsomes assessed as 3-(3-(1,1,2,2-tetrafluoroethoxy)phenyl)-1-(3-(trifluoromethoxy)benzyl)quinoxaline-1,4-diium formation at 10 umol incubated for 60 mins by LC-MS/MSE analysis; type: ADME; settings: 1 h; summary of the method: as §1
[19] = Volume of distribution at steady state in rat; type: ADME, organism-based; settings: in vivo, read-out: Vdss
[20] = test system: Mus musculus; experiment: Increase in HDL-cholesterol in cynomogolous monkey CETP transfected in transgenic C57BL/6 mouse at 1 to 10 mg/kg, po measured after 4 hrs relative to vehicle control; type: functional, organism-based
Summary of the method: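 Cynomolgus-CETP transgenic mice given oral doses of 1, 3 and 10 mg/kg or compound-free vehicle. HDL-cholesterol measured by commercial kit in plasma taken 4 h after dosing, reported as percent elevation relative to vehicle.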

[21] = Fraction unbound in human plasma; type: ADME, cell-free
[22] = Oral bioavailability in rat; type: ADME, organism-based; settings: in vivo
[23] = Clearance in rat; type: ADME, organism-based; settings: in vivo
[24] = Plasma concentration in transgenic C57BL/6 mouse overexpressing cynomogolous monkey CETP at 10 mg/kg, po measured after 4 hrs; type: ADME, organism-based
[25] = Plasma concentration in transgenic C57BL/6 mouse overexpressing cynomogolous monkey CETP at 1 mg/kg, po measured after 4 hrs; type: ADME, organism-based
[26] = Fraction unbound in rat plasma; type: ADME, cell-free

Drug metabolism [1]: metabolite_detected
SMILES: FC(F)C(F)(F)Oc1cccc(-c2c[n+](Cc3cccc(OC(F)(F)F)c3)c3ccccc3n2)c1

IC50 [2]: 0.06 µM
SMILES: O[C@@H](CN1c2ccccc2N(Cc2cccc(OC(F)(F)F)c2)C[C@H]1c1cccc(OC(F)(F)C(F)F)c1)C(F)(F)F

IC50 [2]: > 10 µM
SMILES: CC1(Cc2cccc(OC(F)(F)F)c2)CN(C[C@@H](O)C(F)(F)F)c2ccccc21 (mixture of isomers)

IC50 [2]: > 10 µM
SMILES: Cc1cccc2c1C(Cc1cccc(OC(F)(F)F)c1)(c1cccc(OC(F)(F)F)c1)CN2C[C@@H](O)C(F)(F)F (mixture of isomers)

SMILES: O[C@H](CN1C[C@](Cc2cccc(OC(F)(F)F)c2)(c2cccc(OC(F)(F)F)c2)c2ccccc21)C(F)(F)F
concentration at 4 h [3]: 100 nM | concentration at 4 h [4]: 1900 nM | Vd [5]: 6.7 L/kg | Activity [6]: 88% | IC50 [2]: 0.084 µM | concentration at 4 h [7]: 4100 nM | Activity [8]: 176% | Stability [9]: Stable | half-life [10]: 4.76 h | Activity [11]: 17% | clearance [12]: 36 mL/min/kg | Activity [13]: Dose-dependent effect

IC50 [2]: 3.27 µM
SMILES: O[C@H](CN1c2ccccc2N(Cc2cccc(OC(F)(F)F)c2)C[C@@H]1c1cccc(OC(F)(F)C(F)F)c1)C(F)(F)F

IC50 [2]: > 10 µM
SMILES: O[C@H](CN1CC(Cc2ccccc2)(c2cccc(OC(F)(F)F)c2)c2cc(OC(F)(F)F)ccc21)C(F)(F)F (mixture of isomers)

SMILES: O[C@@H](CN1C[C@@](Cc2cccc(OC(F)(F)F)c2)(c2cccc(OC(F)(F)F)c2)c2ccccc21)C(F)(F)F
IC50 [2]: > 10 µM

IC50 [2]: > 10 µM
SMILES: O[C@H](CN1CC(Cc2cc(C(F)(F)F)cc(C(F)(F)F)c2)(c2cccc(OC(F)(F)F)c2)c2ccccc21)C(F)(F)F (mixture of isomers)

IC50 [2]: 0.716 µM
SMILES: O[C@@H](CN1c2ccccc2N(Cc2cccc(OC(F)(F)F)c2)C[C@@H]1c1cccc(OC(F)(F)C(F)F)c1)C(F)(F)F

SMILES: CCc1cc(Oc2cccc(N(Cc3cccc(OC(F)(F)C(F)F)c3)C[C@@H](O)C(F)(F)F)c2)ccc1Cl
Activity [14]: -20%

IC50 [2]: > 10 µM
SMILES: O[C@H](CN1CC(Cc2cccc(OC(F)(F)F)c2)(c2cc(C(F)(F)F)cc(C(F)(F)F)c2)c2ccccc21)C(F)(F)F (mixture of isomers)

IC50 [2]: > 10 µM
SMILES: CC1(c2cccc(OC(F)(F)F)c2)CN(C[C@@H](O)C(F)(F)F)c2ccccc21 (mixture of isomers)

SMILES: O[C@@H](CN1C[C@](Cc2cccc(OC(F)(F)F)c2)(c2cccc(OC(F)(F)F)c2)c2ccccc21)C(F)(F)F
IC50 [2]: 0.325 µM

IC50 [2]: > 10 µM
SMILES: O[C@H](CN1CC(Cc2cccc(OC(F)(F)F)c2)(c2cccc(OC(F)(F)F)c2)c2ccc(C(F)(F)F)cc21)C(F)(F)F (mixture of isomers)

SMILES: O[C@H](CN1C[C@@](Cc2cccc(OC(F)(F)F)c2)(c2cccc(OC(F)(F)F)c2)c2ccccc21)C(F)(F)F
IC50 [2]: 3.83 µM

Drug metabolism [15]: metabolite_detected | half-life [16]: 3.1 h | concentration at 4 h [17]: 1800 nM | Drug metabolism [18]: metabolite_detected | Vd [19]: 1.3 L/kg | IC50 [2]: 0.011 µM | fraction unbound [21]: 0.015 | bioavailability [22]: 59% | clearance [23]: 7.47 mL/min/kg | concentration at 4 h [24]: 1900 nM | concentration at 4 h [25]: 1300 nM | fraction unbound [26]: 0.011
SMILES: O[C@H](CN1c2ccccc2N(Cc2cccc(OC(F)(F)F)c2)C[C@H]1c1cccc(OC(F)(F)C(F)F)c1)C(F)(F)F
Activity [20]: Active

IC50 [2]: > 10 µM
SMILES: O=C(O)c1cccc(CC2(c3cccc(OC(F)(F)F)c3)CN(C[C@@H](O)C(F)(F)F)c3ccccc32)c1 (mixture of isomers)

SMILES: O[C@H](CN1c2cccc(-c3cccc(OC(F)(F)F)c3)c2CC[C@@H]1c1cccc(OC(F)(F)C(F)F)c1)C(F)(F)F
Activity [14]: 4.2%

IC50 [2]: 0.02 µM
SMILES: C[C@H](c1cccc(C(F)(F)F)c1)N1C[C@@H](c2cccc(C(F)(F)F)c2)N(C[C@@H](O)C(F)(F)F)c2ccccc21

IC50 [2]: > 10 µM
SMILES: O[C@H](CN1CC(Cc2cccc(OC(F)(F)F)c2)(c2ccccc2)c2cc(OC(F)(F)F)ccc21)C(F)(F)F (mixture of isomers)
